pIC50: −log10 of the molar value. Calls of active or inactive are those of the source. The rule behind the calls is not given here.
Columns and labels:
Histone deacetylase 1 = Histone deacetylase 1 (Homo sapiens, UniProt Q13547); experiment: Inhibition of human HDAC1 using RHKKAc peptide as substrate
Homo sapiens = species on record: Homo sapiens; experiment: Selectivity index, ratio of IC50 for human HDAC1 to IC50 for human HDAC6
[1] = target: T1, Protein deacetylase HDAC6 (Homo sapiens) (UniProt Q9UBN7); experiment: Inhibition of HDAC6 in human SH-SY5Y cells transfected with pCAX FLAG APP and pRK5-EGFP-Tau P301L plasmids assessed as inhibition of Tau P301L mutant phosphorylation at Ser396 residue at 1 uM after 24 hrs by Western blot analysis; type: cell-based
T1 sequence (whole entry): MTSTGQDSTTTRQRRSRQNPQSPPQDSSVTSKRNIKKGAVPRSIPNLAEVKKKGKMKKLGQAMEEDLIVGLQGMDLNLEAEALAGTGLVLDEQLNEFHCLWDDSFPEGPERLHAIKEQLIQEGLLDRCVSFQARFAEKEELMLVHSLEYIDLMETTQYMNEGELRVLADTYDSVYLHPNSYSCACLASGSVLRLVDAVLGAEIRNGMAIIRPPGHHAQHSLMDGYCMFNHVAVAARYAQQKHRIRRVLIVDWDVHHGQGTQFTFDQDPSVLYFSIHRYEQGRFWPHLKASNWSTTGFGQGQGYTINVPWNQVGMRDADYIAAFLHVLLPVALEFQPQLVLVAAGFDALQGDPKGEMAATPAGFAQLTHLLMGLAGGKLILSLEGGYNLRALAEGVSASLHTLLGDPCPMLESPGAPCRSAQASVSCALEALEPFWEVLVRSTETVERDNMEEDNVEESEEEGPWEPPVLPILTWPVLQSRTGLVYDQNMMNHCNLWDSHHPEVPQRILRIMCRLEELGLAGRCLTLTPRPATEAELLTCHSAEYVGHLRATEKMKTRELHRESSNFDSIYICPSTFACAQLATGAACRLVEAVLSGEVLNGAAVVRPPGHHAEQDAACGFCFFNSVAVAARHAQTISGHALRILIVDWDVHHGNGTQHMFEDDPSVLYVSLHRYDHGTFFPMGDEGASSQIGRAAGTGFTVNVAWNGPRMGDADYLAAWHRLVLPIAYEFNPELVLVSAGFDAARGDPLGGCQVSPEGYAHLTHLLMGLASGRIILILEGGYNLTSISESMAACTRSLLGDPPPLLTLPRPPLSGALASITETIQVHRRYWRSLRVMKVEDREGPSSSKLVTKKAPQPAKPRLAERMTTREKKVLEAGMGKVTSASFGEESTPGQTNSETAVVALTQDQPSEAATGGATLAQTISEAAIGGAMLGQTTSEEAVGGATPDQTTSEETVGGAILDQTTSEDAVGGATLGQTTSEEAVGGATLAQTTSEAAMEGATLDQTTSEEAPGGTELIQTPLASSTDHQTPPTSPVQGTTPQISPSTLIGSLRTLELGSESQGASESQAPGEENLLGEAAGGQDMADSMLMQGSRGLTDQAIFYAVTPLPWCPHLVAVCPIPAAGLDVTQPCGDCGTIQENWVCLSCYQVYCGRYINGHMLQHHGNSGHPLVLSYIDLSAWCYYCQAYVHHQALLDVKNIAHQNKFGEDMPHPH
Outline: (§1)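 SH-SY5Y or Neuro-2a cells cotransfected 24 h with pCAX APP695 and pRK5-EGFP-Tau P301L, then treated 24 h at 1 µM. 20 µg lysate protein immunoblotted for APP and phospho-tau Ser396/Ser404. Mean ± STD of three independent experiments; Student's t-test.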

[2] = target: T2, Protein deacetylase HDAC6 (Mus musculus) (UniProt Q9Z2V5); experiment: Inhibition of HDAC6 in mouse Neuro-2a cells transfected with pCAX FLAG APP and pRK5-EGFP-Tau P301L plasmids assessed as inhibition of Tau P301L mutant phosphorylation at Ser396 residue at 1 uM after 24 hrs by Western blot analysis; type: cell-based; outline: as §1
T2 sequence (whole entry): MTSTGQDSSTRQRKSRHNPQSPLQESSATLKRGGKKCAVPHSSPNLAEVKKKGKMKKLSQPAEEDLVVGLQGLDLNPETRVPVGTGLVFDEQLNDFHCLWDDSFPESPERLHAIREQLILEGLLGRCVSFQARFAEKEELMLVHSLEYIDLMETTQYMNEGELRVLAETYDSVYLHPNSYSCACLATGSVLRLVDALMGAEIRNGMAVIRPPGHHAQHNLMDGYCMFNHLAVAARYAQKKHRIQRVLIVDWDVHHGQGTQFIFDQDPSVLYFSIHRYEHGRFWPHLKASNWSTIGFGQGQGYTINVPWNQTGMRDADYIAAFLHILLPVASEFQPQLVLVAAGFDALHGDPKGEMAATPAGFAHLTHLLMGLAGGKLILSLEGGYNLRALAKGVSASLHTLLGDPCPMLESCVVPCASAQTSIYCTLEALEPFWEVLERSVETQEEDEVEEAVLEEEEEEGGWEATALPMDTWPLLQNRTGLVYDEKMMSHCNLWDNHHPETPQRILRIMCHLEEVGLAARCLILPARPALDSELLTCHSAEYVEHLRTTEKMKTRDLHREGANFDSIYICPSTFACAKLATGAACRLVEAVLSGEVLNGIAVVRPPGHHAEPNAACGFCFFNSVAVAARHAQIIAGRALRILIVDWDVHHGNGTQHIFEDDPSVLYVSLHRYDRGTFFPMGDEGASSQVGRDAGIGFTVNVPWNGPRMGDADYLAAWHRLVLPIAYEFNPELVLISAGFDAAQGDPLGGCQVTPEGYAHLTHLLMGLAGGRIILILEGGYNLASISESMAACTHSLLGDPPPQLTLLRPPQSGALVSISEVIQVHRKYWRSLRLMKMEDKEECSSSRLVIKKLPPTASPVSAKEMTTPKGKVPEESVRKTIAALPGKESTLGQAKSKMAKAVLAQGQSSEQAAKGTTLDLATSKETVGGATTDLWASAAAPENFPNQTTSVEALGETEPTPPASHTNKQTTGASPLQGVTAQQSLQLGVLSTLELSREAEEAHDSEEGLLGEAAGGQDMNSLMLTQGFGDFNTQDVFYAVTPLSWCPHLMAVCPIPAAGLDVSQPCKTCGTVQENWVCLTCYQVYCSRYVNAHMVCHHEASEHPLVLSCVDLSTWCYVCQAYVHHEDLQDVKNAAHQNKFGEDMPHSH

Histone deacetylase 1, sequence (Q13547 whole entry): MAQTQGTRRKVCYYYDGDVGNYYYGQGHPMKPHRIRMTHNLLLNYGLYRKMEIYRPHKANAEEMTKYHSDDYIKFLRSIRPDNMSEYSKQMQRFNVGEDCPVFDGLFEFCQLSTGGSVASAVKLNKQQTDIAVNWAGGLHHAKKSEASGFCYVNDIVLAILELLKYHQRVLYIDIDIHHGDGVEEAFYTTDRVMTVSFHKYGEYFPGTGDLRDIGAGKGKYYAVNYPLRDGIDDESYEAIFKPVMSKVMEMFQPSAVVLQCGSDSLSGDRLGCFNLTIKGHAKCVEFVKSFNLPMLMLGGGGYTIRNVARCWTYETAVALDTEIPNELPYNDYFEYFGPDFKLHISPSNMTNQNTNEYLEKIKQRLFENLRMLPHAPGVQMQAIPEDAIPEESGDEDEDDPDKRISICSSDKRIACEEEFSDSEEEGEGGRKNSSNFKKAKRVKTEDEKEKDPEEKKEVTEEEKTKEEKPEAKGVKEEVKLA

pIC50 (Histone deacetylase 1) | Ratio IC50 (Homo sapiens) | inhibition [1] | inhibition [2] | SMILES
5.32 | 710 | Active | Active | O=C(NO)c1ccc(Cn2ccc3cc(C(=O)c4ccc(Cl)cc4)ccc32)cc1
5.48 | 357 | Active | Active | O=C(NO)c1ccc(Cn2ccc3cc(C(=O)c4ccc(F)cc4)ccc32)cc1

SMILES | pIC50 (Histone deacetylase 1) | Ratio IC50 (Homo sapiens) | inhibition [1] | inhibition [2]
COc1ccc(C(=O)c2ccc3c(ccn3Cc3ccc(C(=O)NO)cc3)c2)cc1 | 5.66 | 559 | Active | Active

— ChEMBL document CHEMBL4196108, “5-Aroylindoles Act as Selective Histone Deacetylase 6 Inhibitors Ameliorating Alzheimer's Disease Phenotypes” (J Med Chem, 2018)
